The record followed here is ChEMBL document CHEMBL4325822, “Discovery of a tetrazolyl β-carboline with in vitro and in vivo osteoprotective activity under estrogen-deficient conditions” (Medchemcomm, 2018).

Data set [1] has as its system Rattus norvegicus. The experiment in a line: Antiosteoporotic activity in Sprague-Dawley rat model of OVX-induced bone loss assessed as restoration of bone mineral density loss in femur bone at 1 to 5 mg/kg po via gavage for 12 weeks by microcomputed tomographic analysis relative to control. Format: functional. In a few lines: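 Adult female Sprague-Dawley rats were ovariectomized and left 12 weeks to become osteopenic. They then received 12 weeks of once-daily oral gavage (1% gum acacia vehicle) or subcutaneous estradiol, five days a week. Femurs were collected at sacrifice and scanned by micro-CT for BMD and trabecular microarchitecture. Ten rats per group; mean ± SEM.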

The nature of data set [2]: Antioxidant activity assessed as SNP-induced nitric oxide free radical scavenging activity at 500 ug/ml after 150 mins by Griess reagent based method relative to control. The class given is functional. In a few lines: (§1)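 Serial dilutions (1000 to 1.95 µg·ml⁻¹) were mixed with sodium nitroprusside (10 mM) and incubated 150 min. An equal volume of Griess reagent was added, and absorbance was read at 546 nm. Percentage scavenging was calculated relative to the control without compound.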

For data set [3], the system named is Calvarial osteoblast. In words: Induction of osteoblast proliferation in Sprague-Dawley rat calvarial osteoblasts at 0.000001 to 1 uM after 48 hrs BrdU incorporation assay. The class given is functional, cell-based. In a few lines:
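2 × 10³ cells/well in duplicate plates, one for cell number and one for BrdU. Cells treated 48 h in differentiation medium, then BrdU added for a further 24 h. Fixed cells get anti-BrdU (1 h RT), then peroxidase secondary (30 min), TMB (30 min, dark), stop, read at 450 nm. Result given as BrdU(+) osteoblasts, % of total.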

A short description of data set [4]: Antioxidant activity assessed as SNP-induced nitric oxide free radical scavenging activity at 1000 ug/ml after 150 mins by Griess reagent based method relative to control. The class given is functional. In a few lines: as §1
Data set [5] is described as follows: Toxicity in Sprague-Dawley rat model of OVX-induced bone loss assessed as luminal area at 1 mg/kg, po via gavage for 12 weeks (reference value: 0.01 +/- 0.0004 mm2). Format: organism-based. The settings on record: in vivo, 2016 h.
Data set [6] is described as follows: Toxicity in Sprague-Dawley rat model of OVX-induced bone loss assessed as uterine weight at 1 mg/kg, po via gavage for 12 weeks (reference value: 0.12 +/- 0.02 g). The class given is organism-based. The note with it: in vivo, 2016 h.
Data set [7] deals with Rattus norvegicus. The experiment in a line: Antiosteoporotic activity in Sprague-Dawley rat model of OVX-induced bone loss assessed as bone formation rate at 5 mg/kg, po via gavage for 12 weeks by microcomputed tomographic analysis (reference value: 0.171 +/- 0.005 um3/um2/day). The class given is functional. In a few lines:
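Female Sprague-Dawley rats, 10-12 weeks old, ten per group, were ovariectomized and left 12 weeks for osteopenia. They were then dosed once daily by oral gavage for 12 weeks in 1% gum acacia vehicle. The estradiol arm received 100 µg·kg⁻¹ subcutaneously five days a week. Tetracycline and calcein were given intraperitoneally at 20 mg·kg⁻¹ each. Femur cross-sections (50 µm) were imaged by fluorescence microscopy for MAR and BFR.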

Data set [8] has as its system Rattus norvegicus. The experiment in a line: Antiosteoporotic activity in Sprague-Dawley rat model of OVX-induced bone loss assessed as increase in serum PINP level at 1 to 5 mg/kg, po via gavage for 12 weeks by ELISA. Format: functional, organism-based. In a few lines:
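Ovariectomy model as above: 12 weeks of osteopenia, then 12 weeks of daily gavage or subcutaneous estradiol. Serum was separated at autopsy, and CTX and PINP were measured by ELISA kits.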

The subject of data set [9] is Rattus norvegicus. The experiment in a line: Upregulation of Runx2 mRNA expression in femur bone of Sprague-Dawley rat model of OVX-induced bone loss at 1 to 5 mg/kg, po via gavage for 12 weeks by qPCR analysis. Format: functional, organism-based. In a few lines:
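Ovariectomized female SD rats, osteopenic after 12 weeks, dosed orally once daily for 12 weeks (1.0 or 5.0 mg·kg⁻¹·day⁻¹, 1% gum acacia vehicle); sham and OVX vehicle groups included. Femurs collected at sacrifice for qRT-PCR, analysed by the ΔΔCT method.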

Data set [10] is described as follows: Antioxidant activity assessed as SNP-induced nitric oxide free radical scavenging activity at 250 ug/ml after 150 mins by Griess reagent based method relative to control. Format: functional. In a few lines: as §1
Data set [11] relates to Rattus norvegicus. In words: Antiosteoporotic activity in Sprague-Dawley rat model of OVX-induced bone loss assessed as increase in femoral bone strength by measuring energy at 1 mg/kg, po via gavage for 12 weeks by 3 point bending test (reference value: 46.27 +/- 4.36 mJ). The class given is functional.
For data set [12], the target named is I-kappa-B kinase (Rattus norvegicus) (UniProt Q9QY78+G3V926+Q6TMG5). The experiment in a line: Inhibition of IKK in Sprague-Dawley rat calvarial osteoblasts assessed as reduction in TNFalpha-induced NFkB nuclear translocation at 100 pM after 24 hrs by immunofluorescence assay. The class given is cell-based. The note with it: Calvarial osteoblast. In a few lines: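 Primary rat osteoblasts on chamber slides given TNFα (10 ng·ml⁻¹) for 24 h, with or without treatment. Then 4% PFA fixation, 0.1% Triton X-100, anti-NF-κB overnight, and Cy3 anti-rabbit secondary. Fluorescence imaged at excitation 552 nm, emission 570 nm.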

Data set [13] concerns Calvarial osteoblast. The experiment in a line: Osteogenic activity in Sprague-Dawley rat calvarial osteoblasts assessed as mineralized nodule formation at 100 pM after 21 days by alizarin red-S staining based light microscopic method. Format: functional, cell-based. In a few lines:
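Osteoblasts at 10,000–15,000 cells/cm² in duplicate plates, 21 days in differentiation medium, medium changed every 48 h. Cells fixed in 4% PFA, stained with alizarin red-S (40 mM, pH 4.5, 30 min) and photographed. Stain extracted with 10% acetic acid, pH brought to 4.5 with ammonium hydroxide, read at 405 nm, normalized to cell number.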

Data set [14] in a line: Increase in Runx2 mRNA expression in Sprague-Dawley rat calvarial osteoblasts at 100 pM by RT-PCR method relative to control. Format: functional, Calvarial osteoblast.
Data set [15] in a line: Toxicity in Sprague-Dawley rat model of OVX-induced bone loss assessed as total uterine area at 5 mg/kg, po via gavage for 12 weeks (reference value: 0.11 +/- 0.003 mm2). The settings on record: in vivo, 2016 h. Format: organism-based.

Activity calls are given as the source filed them. The rule behind the calls is not given here.

Take `CCOC(=O)c1cc2c([nH]c3ccccc32)c(C(c2nnnn2C(C)(C)C)N2CCN(C)CC2)n1` (stereo not given): the Activity in the data set on Rattus norvegicus [1] came to 46%; in [2] it was 31.4%; in [4], 19.3%; in data set [5], 0.012 mm2; in [6] it was 0.13 g; in the data set on Rattus norvegicus [7] it was 0.98 um3/um2/day. Also, the Activity in [10] worked out at 30.7%; in the data set with Rattus norvegicus [11] it was 70.55 mJ; in [15], 0.13 mm2. Besides, the outcome in the data set with Calvarial osteoblast [3], in the data set on Rattus norvegicus [8], in the data set on Rattus norvegicus [9] and in the data set on Calvarial osteoblast [13] was Active. The inhibition result in data set [12] is “Active”. The “fold change (FC)” value in data set [14] is recorded as 1.8 - 4.6.
